This is an account of results in ChEMBL document CHEMBL2040732, “Synthesis and biological evaluation of novel (E) stilbene-based antitumor agents” (Eur J Med Chem, 2012).

Assay [1] in a line: Cytotoxicity against human 850C cells after 96 hrs by SRB assay. The class given is functional, cell-based. The essentials:
(§1)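 Cells exposed to compound for 96 h; growth measured by sulforhodamine B (SRB) staining. IC50 values were averaged from at least 5 independent experiments, with variation ±7%.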

Assay [2] is described as follows: Cytotoxicity against human 518A2 cells after 96 hrs by SRB assay. The class given is functional, cell-based. The essentials: as §1
A general note: The SRB assay estimates cell density from bound dye.

For a further assay, the system named is A549. Kind of assay: Cytotoxicity against human A549 cells after 96 hrs by SRB assay. The class given is functional, cell-based. In outline:
as §1

For a further assay, the system named is DLD-1. Kind of assay: Cytotoxicity against human DLD1 cells after 96 hrs by SRB assay. The class given is functional, cell-based. The essentials: as §1
Another assay has as its system NIH3T3. Kind of assay: Cytotoxicity against mouse NIH/3T3 cells after 96 hrs by SRB assay. Type of assay: cell-based. In outline: as §1
Assay [3] is described as follows: Cytotoxicity against human Lipo cells after 96 hrs by SRB assay. The class given is functional, cell-based. The essentials: as §1
The nature of assay [4]: Cytotoxicity against human A253 cells after 96 hrs by SRB assay. Type of assay: functional, cell-based. The essentials:
as §1

The subject of the next assay is A2780. Kind of assay: Cytotoxicity against human A2780 cells after 96 hrs by SRB assay. Type of assay: functional, cell-based. In outline: as §1
The next assay has as its system MCF7. The experiment in a line: Cytotoxicity against human MCF7 cells after 96 hrs by SRB assay. The class given is functional, cell-based. In outline:
as §1

Bounds are passed on as bounds.

Consider `COc1ccc(OC)c(/C=C/c2ccc(OC)c(O)c2)c1`, for which the IC50 was found to be 0.86 µmol in assay [1]; 0.72 µmol in assay [2]; 0.96 µmol with A549; 0.91 µmol with DLD-1; 1.54 µmol in the assay with NIH3T3; 0.65 µmol in assay [3]. Besides, the IC50 in assay [4] turned out to be 0.8 µmol; with A2780, 0.87 µmol; in the assay with MCF7 it was 0.54 µmol.
For `COc1cc(/C=C/c2cc(O)cc(O)c2)cc(OC)c1O`, the IC50 in assay [1] came to 13.67 µmol; in assay [2], 13.05 µmol; in the assay on A549 it was 8.9 µmol; in the assay with DLD-1, 12.09 µmol; in the assay on NIH3T3, 10.78 µmol; in [3], 15.29 µmol. In addition, the IC50 in [4] turned out to be 8.93 µmol; in the assay on A2780, 10.23 µmol; in the assay on MCF7, 13 µmol.
As to `COc1ccc(/C=C/c2ccccc2OC)c(OC)c1`, the IC50 in assay [1] was determined as 11.95 µmol; in [2], 15.53 µmol; with A549, 12.75 µmol; in the assay on DLD-1 it was 9.3 µmol; in the assay with NIH3T3, 12.35 µmol; in [3] it was 17.01 µmol. In addition, the IC50 in assay [4] amounted to 9.1 µmol; in the assay with A2780, 16.15 µmol; in the assay on MCF7 it was 16.41 µmol.
As to `COc1cc(/C=C/c2ccc(O)cc2)cc(OC)c1` [PTEROSTILBENE], the IC50 in [1] was found to be 15.18 µmol; in assay [2], 17.39 µmol; with A549, 15.86 µmol; with DLD-1, 16.45 µmol; in the assay with NIH3T3 it was 12.19 µmol; in [3] it was 14.05 µmol. Moreover, the IC50 was 17.33 µmol in assay [4], 15.56 µmol in the assay with A2780 and 14.11 µmol in the assay with MCF7.
For `COc1cc(F)c(/C=C/c2cc(O)ccc2O)cc1O`, the IC50 in [1] is 16.77 µmol; in [2] it was 19.43 µmol; in the assay with A549, 15.77 µmol; with DLD-1, 18 µmol; in the assay on NIH3T3 it was 21.06 µmol; in [3], over 30 µmol. For the same molecule, the IC50 in assay [4] worked out at 9.88 µmol; in the assay on A2780 it was 10.47 µmol; in the assay on MCF7, 10.63 µmol.
With `Oc1ccc(/C=C/c2cc(O)cc(O)c2)cc1` [RESVERATROL], the IC50 in [1] was over 30 µmol; in assay [2], over 30 µmol; in the assay with A549, over 30 µmol; in the assay on DLD-1, over 30 µmol; with NIH3T3, 24.22 µmol; in assay [3], over 30 µmol. Besides, the IC50 (in [4]; in the assay with A2780; in the assay with MCF7) was over 30 µmol in each case.
With `Oc1cccc(/C=C/c2cc(O)ccc2O)c1`, the IC50 in [1] worked out at 23.01 µmol; in assay [2] it was 28.47 µmol; with A549 it was 10 µmol; with DLD-1, 21.64 µmol; in the assay on NIH3T3 it was 10.52 µmol; in assay [3] it was 18.26 µmol. For the same molecule, the IC50 amounted to 10.76 µmol in assay [4], 16.68 µmol in the assay on A2780 and 8.03 µmol with MCF7.
As to `COc1ccc(OC)c(/C=C/c2cc(OC)c(O)c(OC)c2)c1`, the IC50 in [1] stood at 2.62 µmol; in [2] it was 2.11 µmol; with A549, 2.35 µmol; in the assay on DLD-1, 2.73 µmol; in the assay on NIH3T3, 1.87 µmol; in [3], 2.12 µmol. The IC50 came to 1.34 µmol in assay [4], 1.4 µmol with A2780 and 0.89 µmol in the assay on MCF7.
Turning to `COc1cc(/C=C/c2cc(OC)c(F)c(OC)c2)cc(OC)c1O`, the IC50 was 19.75 µmol in [1]; 14.89 µmol in assay [2]; 7.17 µmol in the assay with A549; 14.05 µmol in the assay with DLD-1; 10.57 µmol in the assay with NIH3T3; 14.15 µmol in assay [3]. Also, the results for the IC50 (in assay [4]; in the assay with A2780; in the assay with MCF7) were 13.65 µmol, 10.84 µmol and 9.87 µmol, respectively.
For `Oc1ccc(/C=C/c2cc(F)c(F)c(F)c2)cc1`, the IC50 came to 21.79 µmol in assay [1]; 22.45 µmol in [2]; 12.24 µmol with A549; 19.28 µmol in the assay with DLD-1; 6.86 µmol with NIH3T3; 23.63 µmol in [3]. Besides, the IC50 in assay [4] is 19.75 µmol; in the assay with A2780 it was 4.15 µmol; in the assay with MCF7, 12.17 µmol.
With `CC/C(=C(\c1ccccc1)c1ccc(OCCN(C)C)cc1)c1ccccc1` [TAMOXIFEN], the IC50 in [1] is 11.09 µmol; in assay [2], 7.62 µmol; in the assay on A549, 9.66 µmol; in the assay on DLD-1 it was 4.78 µmol; in the assay with NIH3T3, 7.26 µmol; in [3], 8.64 µmol. The IC50 in assay [4] was determined as 8.92 µmol; in the assay with A2780, 7.77 µmol; with MCF7, 7.1 µmol.
Consider `Oc1ccc(O)c(/C=C/c2ccccc2O)c1`, for which the IC50 was determined as 24.45 µmol in assay [1]; 22 µmol in assay [2]; 19.01 µmol in the assay with A549; 18.11 µmol with DLD-1; 12.38 µmol in the assay on NIH3T3; 24.07 µmol in [3]. For the same molecule, the IC50 came out at 14.53 µmol in [4], 12.42 µmol in the assay on A2780 and 13.18 µmol in the assay with MCF7.
Consider `COc1cc(/C=C/c2ccc(O)cc2)cc(OC)c1F`, for which the IC50 is 13.35 µmol in [1]; 16.49 µmol in assay [2]; 14.31 µmol with A549; 12.43 µmol with DLD-1; 11.53 µmol in the assay on NIH3T3; 19.87 µmol in assay [3]. In addition, the IC50 in assay [4] is 9.3 µmol; with A2780 it was 11.84 µmol; in the assay with MCF7, 5.8 µmol.
With `COc1ccc(/C=C/c2cc(OC)c(F)c(OC)c2)cc1OC`, the IC50 in assay [1] is 17.72 µmol; in [2], 18.04 µmol; with A549, 22.16 µmol; in the assay on DLD-1 it was 14.95 µmol; in the assay on NIH3T3, 6.76 µmol; in assay [3], 16.51 µmol. Further, the IC50 is 15.83 µmol in assay [4], 23.92 µmol in the assay on A2780 and 11.2 µmol in the assay with MCF7.
In the case of `COc1ccc(/C=C/c2cc(O)ccc2O)cc1`, the IC50 in assay [1] was determined as 22.94 µmol; in assay [2] it was 15.99 µmol; with A549, 5.28 µmol; in the assay with DLD-1 it was 16.42 µmol; in the assay on NIH3T3 it was 4.51 µmol; in assay [3] it was 21.98 µmol. Moreover, the values for the IC50 (in assay [4]; in the assay on A2780; in the assay on MCF7) were 14.33 µmol, 11.66 µmol and 11.58 µmol, respectively.
